Measurements reported in ChEMBL document CHEMBL1157420, “2-phenyl-4-piperazinylbenzimidazoles: orally active inhibitors of the gonadotropin releasing hormone (GnRH) receptor” (Bioorg Med Chem, 2008).
pIC50, pKi: −log10 of the molar value. In brackets after ≈: the same amount, converted by molar mass.

Tests used:
[1] = biological target: T1, Gonadotropin-releasing hormone receptor (Homo sapiens, UniProt P30968); experiment: Displacement of [125I]-(D-Trp6)LHRH from human recombinant GnRH receptor
T1 sequence (P30968 whole entry): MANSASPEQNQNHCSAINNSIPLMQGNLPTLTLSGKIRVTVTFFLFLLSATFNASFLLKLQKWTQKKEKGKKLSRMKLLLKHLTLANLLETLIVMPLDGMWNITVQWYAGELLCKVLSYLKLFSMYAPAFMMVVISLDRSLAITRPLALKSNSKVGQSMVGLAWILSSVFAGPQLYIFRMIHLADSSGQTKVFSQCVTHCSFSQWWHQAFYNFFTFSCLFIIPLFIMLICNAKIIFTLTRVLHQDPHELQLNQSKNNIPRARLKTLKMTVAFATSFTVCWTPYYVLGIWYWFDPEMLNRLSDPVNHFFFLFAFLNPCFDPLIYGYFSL
Method in brief: (§1)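 Membranes from recombinant cells expressing human or rat GnRH receptor, made in 25 mM Tris-Cl pH 7.4 with 0.1% sodium azide and 0.1% BSA. 50 μg protein incubated with about 50,000 cpm 125I-(D-Trp6)-LHRH for 2 h at 4 °C, with increasing unlabeled competitor. Filtered on BSA-presoaked glass-fiber filters, washed twice, counted by gamma counter. Percent inhibition and IC50 derived.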

[2] = biological target: T2, Gonadotropin-releasing hormone receptor (Rattus norvegicus, UniProt P30969); experiment: Displacement of [125I]-(D-Trp6)LHRH from rat recombinant GnRH receptor; method in brief: as §1
T2 sequence (P30969 whole entry): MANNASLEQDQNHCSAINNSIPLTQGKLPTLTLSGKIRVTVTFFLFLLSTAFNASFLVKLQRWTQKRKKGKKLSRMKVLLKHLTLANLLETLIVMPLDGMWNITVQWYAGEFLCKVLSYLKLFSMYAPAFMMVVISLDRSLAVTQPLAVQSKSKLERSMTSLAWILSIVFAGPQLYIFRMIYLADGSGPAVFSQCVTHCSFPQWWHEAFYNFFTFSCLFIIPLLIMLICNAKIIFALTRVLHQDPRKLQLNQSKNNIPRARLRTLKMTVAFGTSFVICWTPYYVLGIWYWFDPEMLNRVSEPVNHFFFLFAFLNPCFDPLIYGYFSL

[3] = biological target: T1, Gonadotropin-releasing hormone receptor; experiment: Antagonist activity at human recombinant GnRH receptor assessed as reduction in (D-Trp6)LHRH-induced myo-(1,2)-[3H]inositol production; format: functional
Method in brief: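 Recombinant cells expressing human GnRH receptor, pre-labeled with myo-(1,2)-3H-inositol, incubated 1 h in medium with lithium chloride and D-Trp6-LHRH, with or without antagonist. Cells then lysed and labeled inositol phosphates separated from inositol by […] and counted. Run in triplicate, repeated in three independent experiments; IC50 derived.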

[4] = biological target: T3, 5-hydroxytryptamine receptor 1A (Homo sapiens, UniProt P08908); experiment: Binding affinity to human 5HT1A receptor; details: read-out: Ki
T3 sequence (P08908 whole entry): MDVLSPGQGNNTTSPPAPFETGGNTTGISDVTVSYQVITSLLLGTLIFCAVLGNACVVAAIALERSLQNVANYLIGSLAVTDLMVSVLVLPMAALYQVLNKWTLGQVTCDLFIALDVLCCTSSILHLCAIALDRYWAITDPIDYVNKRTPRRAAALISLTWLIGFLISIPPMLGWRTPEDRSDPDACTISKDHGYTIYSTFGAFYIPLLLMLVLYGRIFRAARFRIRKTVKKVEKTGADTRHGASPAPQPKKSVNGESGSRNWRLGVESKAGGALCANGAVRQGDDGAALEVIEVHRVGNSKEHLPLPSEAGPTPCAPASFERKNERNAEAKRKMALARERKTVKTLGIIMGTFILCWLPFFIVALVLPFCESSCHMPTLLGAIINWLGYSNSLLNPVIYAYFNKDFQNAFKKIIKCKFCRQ

[5] = biological target: T2, Gonadotropin-releasing hormone receptor; experiment: Antagonist activity at […] GnRH receptor in CO2 asphyxiated rat primary pituitary cells assessed as reduction in (D-Trp6)LHRH-induced LH release; format: functional, cell-based, Pituitary gland cell
Method in brief: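 Anterior pituitaries from adult rats were minced, dissociated and plated at 30,000 cells/well in DMEM with 25 mM Hepes and 10% FBS, then cultured 72 h at 37 °C, 5% CO2. After washing, cells were treated 3 h in 0.1% BSA medium with an antagonist dose response plus an ED50 concentration of D-Trp6-LHRH. LH in medium measured by RIA; cell toxicity checked by CellTiter-Glo.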

[6] = biological target: 5-hydroxytryptamine receptor 1B (Homo sapiens, UniProt P28222); experiment: Binding affinity to human 5HT1B receptor at 1000 nM
[7] = biological target: 5-hydroxytryptamine receptor 1D (Homo sapiens, UniProt P28221); experiment: Binding affinity to human 5HT1D receptor at 1000 nM
[8] = biological target: T4, Gonadotropin-releasing hormone receptor (Homo sapiens) (UniProt P30968); experiment: Displacement of [125I]-(D-Trp6)LHRH from human recombinant GnRH receptor at 10 uM; method in brief: as §1
T4 sequence (whole entry): T1 sequence (P30968 whole entry)

[9] = Solubility of compound at pH 7.4; format: physicochemical; details: buffer
[10] = Membrane permeability by PAMPA assay; format: ADME; details: read-out: permeability
[11] = Metabolic stability in rat liver microsomes assessed as half life; format: ADME, Microsome
[12] = Half life in rat plasma at 10 mg/kg, po; format: ADME, organism-based; parameters: dose 10 mg/kg, route oral
[13] = Tmax in rat at 10 mg/kg, po; format: ADME, organism-based; parameters: dose 10 mg/kg, route oral; details: in vivo
[14] = Cmax in rat at 10 mg/kg, po; format: ADME, organism-based; parameters: dose 10 mg/kg, route oral; details: in vivo
[15] = AUC (0 to infinity) in rat at 10 mg/kg, po; format: ADME, organism-based; parameters: dose 10 mg/kg, route oral, time infinity; details: plasma
[16] = Bioavailability in rat at 10 mg/kg, po; format: ADME, organism-based; details: in vivo
[17] = Half life in rat plasma at 1.0 mg/kg, iv; format: ADME, organism-based; parameters: dose 1 mg/kg, route intravenous
[18] = AUC (0 to infinity) in rat at 1.0 mg/kg, iv; format: ADME, organism-based; parameters: time infinity, dose 1 mg/kg, route intravenous; details: plasma
[19] = Plasma clearance in rat at 1.0 mg/kg, iv; format: ADME, organism-based; parameters: dose 1 mg/kg, route intravenous
[20] = Volume of distribution at steady state in rat at 1.0 mg/kg, iv; format: ADME, organism-based; parameters: dose 1 mg/kg, route intravenous; details: in vivo, read-out: Vdss

Chain of 5-hydroxytryptamine receptor 1B (P28222 whole entry): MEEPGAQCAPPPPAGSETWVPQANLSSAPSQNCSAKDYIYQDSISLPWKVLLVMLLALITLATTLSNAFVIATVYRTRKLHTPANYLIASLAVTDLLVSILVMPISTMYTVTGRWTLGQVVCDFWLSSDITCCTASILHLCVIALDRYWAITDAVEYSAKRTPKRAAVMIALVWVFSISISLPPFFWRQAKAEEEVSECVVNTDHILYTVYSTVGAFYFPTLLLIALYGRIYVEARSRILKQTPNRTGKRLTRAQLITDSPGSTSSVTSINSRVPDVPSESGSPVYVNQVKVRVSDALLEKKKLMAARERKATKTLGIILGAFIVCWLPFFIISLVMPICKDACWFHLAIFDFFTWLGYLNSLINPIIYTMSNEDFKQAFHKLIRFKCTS
Chain of 5-hydroxytryptamine receptor 1D (P28221 whole entry): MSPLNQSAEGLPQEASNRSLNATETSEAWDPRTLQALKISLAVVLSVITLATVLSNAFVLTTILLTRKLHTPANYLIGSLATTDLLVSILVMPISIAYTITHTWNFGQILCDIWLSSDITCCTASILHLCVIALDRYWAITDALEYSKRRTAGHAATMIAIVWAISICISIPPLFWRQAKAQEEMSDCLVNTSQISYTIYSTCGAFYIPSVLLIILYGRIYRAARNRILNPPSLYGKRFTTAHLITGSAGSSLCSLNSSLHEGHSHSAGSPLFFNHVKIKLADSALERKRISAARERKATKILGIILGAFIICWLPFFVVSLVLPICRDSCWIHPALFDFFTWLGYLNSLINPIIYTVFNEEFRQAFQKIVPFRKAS

Row | pIC50 [1] | pIC50 [2] | pIC50 [3] | Activity [8] | SMILES | further results
1 | 6.10 | 4.68 | 5.35 |  | FC(F)(F)c1nc2c(N3CCN(CCOc4cccc5[nH]c(=S)[nH]c45)CC3)cccc2[nH]1 | pKi [4]: 8.55; pIC50 [5]: 4.12; inhibition [6]: 67%; inhibition [7]: 67%
2 |  |  |  | 10% | Cc1nc2c(N3CCN(CCOc4cccc5[nH]c(=S)[nH]c45)CC3)cccc2[nH]1 | 
3 |  |  |  | 6% | O=c1[nH]c2cccc(N3CCN(CCOc4cccc5[nH]c(=S)[nH]c45)CC3)c2[nH]1 | 
4 | 6.92 | 5.41 | 6.19 |  | CCc1ccc(-c2nc3c(N4CCN(CCOc5cccc6[nH]c(=S)[nH]c56)CC4)cccc3[nH]2)cc1 | 
5 | 5.92 |  |  |  | Cc1ccc(-c2nc3c(N4CCN(CCOc5cccc6[nH]c(=S)[nH]c56)CC4)cccc3[nH]2)c(C)c1 | 
6 |  |  |  | 9% | O=c1[nH]c2cccc(N3CCN(CCOc4cccc5[nH]c(=S)[nH]c45)CC3)c2[nH]c1=O | 
7 | 4.96 |  |  |  | S=c1[nH]c2cccc(OCCN3CCN(c4cccc5[nH]c(-c6ccccc6)nc45)CC3)c2[nH]1 | 

Continued, molecule first:

Row | SMILES | pIC50 [1] | pIC50 [2] | pIC50 [3] | Activity [8] | further results
8 | CC(C)(C)c1ccc(-c2nc3c(N4CCN(Cc5ccccc5)CC4)cccc3[nH]2)cc1 |  |  |  | 6% | 
9 | FC(F)(F)c1nc2c(N3CCN(CCCc4cccc5nc(C(F)(F)F)[nH]c45)CC3)cccc2[nH]1 |  |  |  | 42% | 
10 | CC(C)(C)c1ccc(-c2nc3c(N4CCN(Cc5ccc6ccccc6c5)CC4)cccc3[nH]2)cc1 |  |  |  | 7% | 
11 | FC(F)(F)c1nc2c(N3CCN(Cc4cccc5nc(C(F)(F)F)[nH]c45)CC3)cccc2[nH]1 | 5.02 | 4.19 | 4.68 |  | 
12 | CCc1ccc(-c2nc3c(N4CCN(CCOc5cccc6nc(C(F)(F)F)[nH]c56)CC4)cccc3[nH]2)cc1 | 6.66 | 5.28 | 5.64 |  | 
13 | O=C(COc1cccc2[nH]c(=S)[nH]c12)N1CCN(c2cccc3[nH]c(C(F)(F)F)nc23)CC1 |  |  |  | 24% | 
14 | CC(C)(C)c1ccc(-c2nc3c(N4CCN(CCOc5cccc6nc(C(F)(F)F)[nH]c56)CC4)cccc3[nH]2)cc1 | 7.30 | 6.15 | 5.92 |  | 
15 | CC(C)(C)c1ccc(-c2nc3c(N4CCN(Cc5c[nH]c(=O)[nH]c5=O)CC4)cccc3[nH]2)cc1 | 8.26 | 7.49 | 8.03 |  | pIC50 [5]: 7.39; solubility [9]: 25 µg/mL (≈ 54.5 µM); Papp [10]: 0.6 ×10⁻⁶ cm/s; half-life [11]: 0.5 h; half-life [12]: 5.8 h; Tmax [13]: 1.8 h; Cmax [14]: 19 ng/mL; AUC(0-inf) [15]: 200 ng·h/mL; bioavailability [16]: 5%; half-life [17]: 3.5 h; AUC(0-inf) [18]: 355 ng·h/mL; clearance [19]: 47 mL/min/kg; Vd [20]: 3.1 L/kg
16 | O=c1[nH]c2cccc(N3CCN(CCOc4cccc5nc(C(F)(F)F)[nH]c45)CC3)c2[nH]1 |  |  |  | 8% | 
17 | FC(F)(F)c1nc2cccc(OCCN3CCN(c4cccc5[nH]c(=S)[nH]c45)CC3)c2[nH]1 |  |  |  | 42% | 
18 | CC(C)(C)c1ccc(-c2nc3c(N4CCN(Cc5ccc6[nH]c(=O)c(=O)[nH]c6c5)CC4)cccc3[nH]2)cc1 | 8.31 | 7.40 | 8.77 |  | pIC50 [5]: 7.60
